Experiments:
Format in all cases: functional
[1] = tested on: ASPC1; experiment: Growth inhibition of human AsPC1 cells at 50 uM after 48 hrs by MTT assay; settings: ASPC1, 48 h, read-out: GI
How it was run: (§1)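 Single-concentration MTT screen at 50 µM over 48 h in 96-well plates. Compounds giving >50% inhibition were rescreened at 30 µM. OD read at 570 nm, reference 620 nm. Result expressed as % growth inhibition versus untreated control. Mitomycin C, adriamycin or 5-fluorouracil used as positive controls. Mean ± SD of three independent experiments.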

[2] = tested on: PC-3; experiment: Growth inhibition of human PC3 cells at 50 uM after 48 hrs by MTT assay; settings: PC-3, 48 h, read-out: GI; how it was run: as §1
[3] = tested on: MIA PaCa-2; experiment: Growth inhibition of human MIAPaCa2 cells at 50 uM after 48 hrs by MTT assay; settings: MIA PaCa-2, 48 h, read-out: GI; how it was run: as §1
[4] = tested on: MDA-MB-435; experiment: Growth inhibition of human MDA-MB-435 cells at 50 uM after 48 hrs by MTT assay; settings: MDA-MB-435, 48 h, read-out: GI; how it was run: as §1
[5] = tested on: HL-60; experiment: Growth inhibition of human HL60 cells at 50 uM after 48 hrs by MTT assay; settings: HL-60, 48 h, read-out: GI; how it was run: as §1
[6] = tested on: MCF7; experiment: Growth inhibition of human MCF7 cells at 50 uM after 48 hrs by MTT assay; settings: MCF7, 48 h, read-out: GI; how it was run: as §1
[7] = tested on: Caco-2; experiment: Growth inhibition of human Caco2 cells at 50 uM after 48 hrs by MTT assay; settings: Caco-2, 48 h, read-out: GI; how it was run: as §1

Row | Structure (SMILES) | inhibition of growth at 50 µM [1] | inhibition of growth at 50 µM [2] | inhibition of growth at 50 µM [3] | inhibition of growth at 50 µM [4] | inhibition of growth at 50 µM [5] | inhibition of growth at 50 µM [6] | inhibition of growth at 50 µM [7]
1 | CC1(C)CCc2cc(C(=O)/C=C/c3cccc(Cl)c3)c3c(c2O1)CCC(C)(C)O3 | 24% | 59% | 24% | 54% | 60% | 16% | 31%
2 | CC1(C)CCc2cc(C(=O)/C=C/c3ccc(F)cc3)c3c(c2O1)CCC(C)(C)O3 | 28% | 59% | 38% | 52% | 38% | 17% | 12%
3 | CC(=O)c1cc2c(c3c1OC(C)(C)CC3)OC(C)(C)CC2 | 5% | 19% | 25% | 2% | 25% | 18% | 20%
4 | COc1ccc(/C=C/C(=O)c2cc3c(c4c2OC(C)(C)CC4)OC(C)(C)CC3)cc1 | 12% | 63% | 30% | 53% | 5% | 7% | 16%
5 | COc1ccc(OC)c(/C=C/C(=O)c2cc3c(c4c2OC(C)(C)CC4)OC(C)(C)CC3)c1 | 2% | 36% | 17% | 52% | 27% | 15% | 23%
6 | COc1cc(OC)c(/C=C/C(=O)c2cc3c(c4c2OC(C)(C)CC4)OC(C)(C)CC3)c(OC)c1 | 5% | 62% | 27% | 32% | 77% | 26% | 17%
